From PMC2855844 (Cancer immunology, immunotherapy : CII, 2009)
Entries after “also recorded” stand apart in the source; their conditions may differ.

Legend:
[1] = system: Meth A-specific CTL; format: cell-based, mouse; conditions: E/T ratio 6:1, 4 h ^51Cr-release
Method in brief: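 Targets were T2-Kd cells pulsed with peptide, labeled with Na51CrO4, and plated at 1 × 10^3 per well. Meth A-specific CTL (cloned CD3+CD4−CD8+NK-1.1− line from Meth A-immune BALB/c mice) were added at E:T 6:1. Release was measured over 4 h and expressed as % specific lysis.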

[2] = molecular target: H2-K^d (Mus musculus, UniProt P01902); assay: MHC stabilization assay; format: binding; conditions: T2-K^d cells, 37°C, MFI with anti-H2-K^d mAb and FITC-conjugated anti-mouse IgG
Chain of H2-K^d (P01902 whole entry, looked up): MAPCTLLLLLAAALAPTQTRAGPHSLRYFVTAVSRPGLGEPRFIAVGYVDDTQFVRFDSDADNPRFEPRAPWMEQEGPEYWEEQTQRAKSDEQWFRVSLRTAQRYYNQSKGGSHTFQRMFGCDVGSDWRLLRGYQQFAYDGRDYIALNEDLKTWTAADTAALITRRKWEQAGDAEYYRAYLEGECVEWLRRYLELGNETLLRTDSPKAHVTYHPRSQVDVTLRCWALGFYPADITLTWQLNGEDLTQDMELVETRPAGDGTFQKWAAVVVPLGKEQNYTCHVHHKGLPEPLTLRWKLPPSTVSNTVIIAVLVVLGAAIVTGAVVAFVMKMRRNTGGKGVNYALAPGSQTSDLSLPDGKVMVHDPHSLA
Method in brief: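 Peptide-pulsed T2-Kd cells were kept at 37°C, then stained with anti-H2-Kd mAb (HB159) and FITC-conjugated anti-mouse IgG. Surface Kd was read as mean fluorescence intensity. Reference samples were unpulsed cells and peptide-pulsed cells held at 4°C.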

[3] = system: human CD8^+ T cells; assay: in vitro stimulation of human CD8^+ T cells; format: cell-based; conditions: preliminary findings; listed as Hsd17b12^114T peptide
[4] = T2-K^d cells pulsed with peptide

Sequence | affinity of Meth A CTL for peptide [1, 4] | affinity for H2-K^d molecules [2] | recognition by Meth A-specific CTL (in words) [1, 4] | fold higher affinity of Meth A CTL (TYDKIKTGL vs IYDKIKTGL) ([1]; TYDKIKTGL over IYDKIKTGL, T2-K^d cells) [×] | immunogenicity, stimulation of human CD8^+ T cells in vitro [3]
IYDKIKTGL | < 1e-08 M | ~ 1 × 10^−8 M |  |  | 
TYDKIKTGL | ~ 1 × 10^−10 M | ~ 1 × 10^−8 M | recognized by the Meth A-specific CTL | 100 | immunogenic; also recorded: can induce effectors cross-reactive against the HSD17B12_114–122 peptide, naturally presented by human tumor cell lines
